Test results: ChEMBL document CHEMBL4196064, “Identification of Pyrazolo[3,4-e][1,4]thiazepin based CYP51 inhibitors as potential Chagas disease therapeutic alternative: In vitro and in vivo evaluation, binding mode prediction and SAR exploration” (Eur J Med Chem, 2018)
Converted amounts (≈) assume the structure as drawn. The source made the active and inactive calls. The calls are words filed in the database; no cut-off is given here.

Tests used:
Trypanosoma cruzi [1] = assay: Antitrypanosomal activity against Trypanosoma cruzi Tulahuen trypomastigote forms infected in mouse L929 cells assessed as reduction in parasite load after 96 hrs by beta-galactosidase reporter gene assay; format: functional, organism-based; details: L929, 96 h
Procedure, shortened: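 L929 cells infected 2 h with tissue culture-derived Tulahuen β-galactosidase trypomastigotes (10:1 parasite/host cell), rinsed with saline, and left 48 h at 37℃. Increasing non-toxic concentrations applied for 96 h. Absorbance read at 570 nm, % growth inhibition versus untreated cells, EC50 derived; mean ± SD. DMSO not above 0.6 %.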

Trypanosoma cruzi [2] = assay: Antitrypanosomal activity against Trypanosoma cruzi Tulahuen trypomastigote forms infected in mouse L929 cells assessed as reduction in infection level at 10 to 12 uM after 96 hrs by beta-galactosidase reporter gene assay relative to control; format: functional; design: scale not given: the % may be the effect or the level left
Procedure, shortened: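 L929 cells infected 2 h with tissue culture-derived β-galactosidase-expressing Tulahuen trypomastigotes at 10:1 parasite/host cell ratio, rinsed, and held 48 h at 37℃. Single fixed concentration (10-12 µM) then applied, 96 h. Absorbance read at 570 nm; growth inhibition expressed relative to untreated cells. DMSO not above 0.6 %.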

[3] = Cytotoxicity against mouse L929 cells assessed as reduction in cell viability after 96 hrs by light microscopic analysis; format: cell-based; details: read-out: LC50
Procedure, shortened: (§1)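 L929 fibroblasts (4x10^3 cells/well) in RPMI 1640 with 10% FBS, incubated at 37°C with increasing concentrations for 96 h. Viability was read with AlamarBlue (6 h incubation, absorbance at 600 nm) and confirmed by light microscopy.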

[4] = Cytotoxicity against mouse L929 cells assessed as reduction in cell viability after 96 hrs by Alamarblue assay; format: cell-based; details: read-out: LC50; procedure, shortened: as §1
[5] = Selectivity index, ratio of LC50 for mouse L929 cells by light microscopic analysis to EC50 for Trypanosoma cruzi Tulahuen trypomastigote forms; format: toxicity; details: read-out: Selectivity Index
[6] = Selectivity index, ratio of LC50 for mouse L929 cells by Alamarblue assay to EC50 for Trypanosoma cruzi Tulahuen trypomastigote forms; format: toxicity; details: read-out: Selectivity Index
Trypanosoma cruzi [7] = assay: Antitrypanosomal activity against bloodstream trypomastigote stage of Trypanosoma cruzi Y measured after 2 hrs by light microscopic analysis; format: functional, organism-based
Procedure, shortened: (§2)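 Y strain bloodstream trypomastigotes from heart puncture of infected mice, at 5x10⁶/mL in RPMI 1640 with 5% FBS. Incubated at 37℃ with 0–50 µM for 2 or 24 h. […] Mean ± SD.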

Trypanosoma cruzi [8] = assay: Antitrypanosomal activity against bloodstream trypomastigote stage of Trypanosoma cruzi Y measured after 24 hrs by light microscopic analysis; format: functional, organism-based; procedure, shortened: as §2
[9] = Cytotoxicity against Swiss Webster mouse cardiac cells assessed as reduction in cell viability after 24 hrs by light microscopic analysis; format: cell-based, Cardiac Muscle Cell; details: read-out: LC50
Procedure, shortened: (§3)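 Primary cardiac cells from Swiss Webster mouse embryos, cultured at 37°C in DMEM with 5% FBS, CaCl2, glutamine and chick embryo extract. Uninfected cultures were exposed to increasing concentrations for 24 h. Viability was read with PrestoBlue (5 h incubation, absorbance at 570 nm) and checked by light microscopy for morphology.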

[10] = Cytotoxicity against Swiss Webster mouse cardiac cells assessed as reduction in cell viability after 24 hrs by prestoblue assay; format: cell-based, Cardiac Muscle Cell; details: read-out: LC50; procedure, shortened: as §3
[11] = Selectivity index, ratio of LC50 for Swiss Webster mouse cardiac cells by light microscopic analysis to EC50 for bloodstream trypomastigote stage of Trypanosoma cruzi Y measured after 24 hrs; format: toxicity; details: read-out: Selectivity Index
Procedure, shortened: (§4)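 The ratio is cardiac-cell LC50 (24 h) over the 24 h EC50 against Y-strain bloodstream trypomastigotes. Trypomastigotes (5x10^6/mL) were exposed to 0-50 µM at 37°C in RPMI with 5% FBS. Surviving parasites were counted in a Neubauer chamber, and the EC50 is the concentration halving the parasite number.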

[12] = Selectivity index, ratio of LC50 for Swiss Webster mouse cardiac cells by prestoblue assay to EC50 for bloodstream trypomastigote stage of Trypanosoma cruzi Y measured after 24 hrs; format: toxicity; details: read-out: Selectivity Index; procedure, shortened: as §4
Trypanosoma cruzi [13] = assay: Antitrypanosomal activity against bloodstream trypomastigote stage of Trypanosoma cruzi Y infected in Swiss Webster mouse assessed as reduction in parasitemia at 100 mg/kg, po administered daily on day 5 to 9 post infection relative to control; format: functional; design: scale not given: the % may be the effect or the level left
Procedure, shortened: (§5)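 Male Swiss Webster mice (18–20 g) infected i.p. with 10^4 Y strain bloodstream trypomastigotes. Treatment given days 5–9 post infection: test compound i.p. 5–20 mg/kg/day (0.1 mL, DMSO then 20% Trappsol) or Bz 100 mg/kg/day p.o. (3% Tween 80 in water). Controls infected, vehicle only. Parasitemia counted by Pizzi-Brener in 5 µL tail blood; mortality checked daily to 30 days post treatment.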

Trypanosoma cruzi [14] = assay: Antitrypanosomal activity against bloodstream trypomastigote stage of Trypanosoma cruzi Y infected in Swiss Webster mouse assessed as mouse survival at 100 mg/kg, po administered daily on day 5 to 9 measured daily until 30 days post dose relative to control; format: functional
Procedure, shortened: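 Male Swiss Webster mice (18-20 g) were infected i.p. with 10^4 Y-strain bloodstream trypomastigotes. Benznidazole was given in sterile water with 3% Tween 80, 0.1 mL p.o. daily from 5 to 9 dpi. Mice were checked daily for mortality until 30 days post treatment, and the result was expressed as percentage cumulative mortality.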

Trypanosoma cruzi [15] = assay: Antitrypanosomal activity against bloodstream trypomastigote stage of Trypanosoma cruzi Y infected in Swiss Webster mouse assessed as reduction in parasitemia at 100 mg/kg, po administered daily measured at day 8 post infection; format: functional, organism-based
Trypanosoma cruzi [16] = assay: Antitrypanosomal activity against bloodstream trypomastigote stage of Trypanosoma cruzi Y infected in Swiss Webster mouse assessed as reduction in parasitemia at 5 mg/kg, ip administered daily on day 5 to 9 post infection relative to control; format: functional; design: scale not given: the % may be the effect or the level left; procedure, shortened: as §5
Trypanosoma cruzi [17] = assay: Antitrypanosomal activity against bloodstream trypomastigote stage of Trypanosoma cruzi Y infected in Swiss Webster mouse assessed as reduction in parasitemia at 10 mg/kg, ip administered daily on day 5 to 9 post infection relative to control; format: functional; design: scale not given: the % may be the effect or the level left; procedure, shortened: as §5
Trypanosoma cruzi [18] = assay: Antitrypanosomal activity against bloodstream trypomastigote stage of Trypanosoma cruzi Y infected in Swiss Webster mouse assessed as reduction in parasitemia at 20 mg/kg, ip administered daily on day 5 to 9 post infection relative to control; format: functional; design: scale not given: the % may be the effect or the level left; procedure, shortened: as §5
Trypanosoma cruzi [19] = assay: Antitrypanosomal activity against bloodstream trypomastigote stage of Trypanosoma cruzi Y infected in Swiss Webster mouse assessed as increase in mouse survival at 5 to 20 mg/kg, ip administered daily on day 5 to 9 measured daily until 30 days post dose relative to control; format: functional, organism-based; procedure, shortened: as §5
[20] = Acute toxicity in ip dosed Swiss Webster mouse measured 48 hrs post dose; format: organism-based; details: in vivo
Procedure, shortened: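 Female Swiss Webster mice (20 to 23 g) injected intraperitoneally with increasing doses up to 200 mg/kg, n = 2 mice per assay, two assays. Animals inspected for toxic and subtoxic signs under OECD guidelines; NOAEL determined 48 h after injection. Vehicle: DMSO then Trappsol, in vivo vehicle not above 20 %.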

[21] = biological target: Sterol 14-alpha demethylase (Trypanosoma cruzi (strain CL Brener), UniProt Q7Z1V1); assay: Inhibition of recombinant Trypanosoma cruzi Tulahuen CYP51 expressed in Escherichia coli JM109 cell membranes assessed as […] by fluorescence based analysis
Sterol 14-alpha demethylase, sequence (Q7Z1V1 whole entry): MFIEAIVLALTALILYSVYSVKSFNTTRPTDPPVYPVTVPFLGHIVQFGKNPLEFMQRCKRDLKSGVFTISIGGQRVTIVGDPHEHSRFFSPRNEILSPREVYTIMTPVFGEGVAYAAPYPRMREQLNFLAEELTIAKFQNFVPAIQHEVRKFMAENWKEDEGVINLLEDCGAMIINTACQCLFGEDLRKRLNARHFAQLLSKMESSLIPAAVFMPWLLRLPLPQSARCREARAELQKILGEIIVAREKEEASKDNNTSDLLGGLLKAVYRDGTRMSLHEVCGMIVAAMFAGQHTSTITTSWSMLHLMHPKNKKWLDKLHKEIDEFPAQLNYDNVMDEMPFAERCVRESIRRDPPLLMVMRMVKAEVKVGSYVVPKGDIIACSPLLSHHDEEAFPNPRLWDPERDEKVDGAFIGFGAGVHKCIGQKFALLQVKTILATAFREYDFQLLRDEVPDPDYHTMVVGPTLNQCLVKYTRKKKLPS

[22] = biological target: Sterol 14-alpha demethylase (Trypanosoma cruzi (strain CL Brener)) (UniProt Q7Z1V1); assay: Potency index, ratio of fluconazole IC50 to compound IC50 for recombinant Trypanosoma cruzi Tulahuen CYP51
Sterol 14-alpha demethylase (Trypanosoma cruzi (strain CL Brener)), sequence (Q7Z1V1 whole entry, looked up): as the sequence (Q7Z1V1 whole entry) above

[23] = biological target: Sterol 14-alpha demethylase (Trypanosoma cruzi (strain CL Brener)) (UniProt Q7Z1V1); assay: Inhibition of recombinant Trypanosoma cruzi Tulahuen CYP51 expressed in Escherichia coli JM109 cell membranes assessed as residual activity at 0.01 uM by fluorescence based analysis (reference value: 95%)
[24] = biological target: Sterol 14-alpha demethylase (Trypanosoma cruzi (strain CL Brener)) (UniProt Q7Z1V1); assay: Inhibition of recombinant Trypanosoma cruzi Tulahuen CYP51 expressed in Escherichia coli JM109 cell membranes assessed as residual activity at 0.033 uM by fluorescence based analysis (reference value: 95%)
[25] = biological target: Sterol 14-alpha demethylase (Trypanosoma cruzi (strain CL Brener)) (UniProt Q7Z1V1); assay: Inhibition of recombinant Trypanosoma cruzi Tulahuen CYP51 expressed in Escherichia coli JM109 cell membranes assessed as residual activity at 0.1 uM by fluorescence based analysis (reference value: 95%)
[26] = biological target: Sterol 14-alpha demethylase (Trypanosoma cruzi (strain CL Brener)) (UniProt Q7Z1V1); assay: Inhibition of recombinant Trypanosoma cruzi Tulahuen CYP51 expressed in Escherichia coli JM109 cell membranes assessed as residual activity at 0.33 uM by fluorescence based analysis (reference value: 95%)
[27] = biological target: Sterol 14-alpha demethylase (Trypanosoma cruzi (strain CL Brener)) (UniProt Q7Z1V1); assay: Inhibition of recombinant Trypanosoma cruzi Tulahuen CYP51 expressed in Escherichia coli JM109 cell membranes assessed as residual activity at 1 uM by fluorescence based analysis (reference value: 95%)
[28] = biological target: Sterol 14-alpha demethylase (Trypanosoma cruzi (strain CL Brener)) (UniProt Q7Z1V1); assay: Inhibition of recombinant Trypanosoma cruzi Tulahuen CYP51 expressed in Escherichia coli JM109 cell membranes assessed as residual activity at 3.3 uM by fluorescence based analysis (reference value: 95%)
[29] = biological target: Sterol 14-alpha demethylase (Trypanosoma cruzi (strain CL Brener)) (UniProt Q7Z1V1); assay: Inhibition of recombinant Trypanosoma cruzi Tulahuen CYP51 expressed in Escherichia coli JM109 cell membranes assessed as residual activity at 10 uM by fluorescence based analysis (reference value: 95%)
Trypanosoma cruzi [30] = assay: Antitrypanosomal activity against Trypanosoma cruzi Sylvio X10/7 intracellular amastigotes forms assessed as reduction in number of amastigotes per host cell measured every 24 hrs for 96 hrs by time-kill assay; format: functional, organism-based
Trypanosoma cruzi [31] = assay: Trypanocidal activity against Trypanosoma cruzi Sylvio X10/7 intracellular amastigotes forms measured every 24 hrs for 96 hrs by time-kill assay; format: functional
Trypanosoma cruzi [32] = assay: Trypanocidal activity against Trypanosoma cruzi Sylvio X10/7 intracellular amastigotes forms assessed as inhibition of maximum parasite growth measured every 24 hrs for 96 hrs by time-kill assay relative to control; format: functional

O=C(Cn1ccnc1[N+](=O)[O-])NCc1ccccc1 [BENZNIDAZOLE]
EC50 (Trypanosoma cruzi [1]): 2.63 to 3.79 µM | Activity (Trypanosoma cruzi [2]): 89.3% | CC50 at 96 h [3]: > 200 µM | CC50 at 96 h [4]: > 200 µM | selectivity ratio [5]: > 53 | selectivity ratio [6]: > 53 | EC50 (Trypanosoma cruzi [7]): 10 to 50 µM | EC50 (Trypanosoma cruzi [8]): 6.02 to 16.9 µM | CC50 at 24 h [9]: > 200 µM | CC50 at 24 h [10]: > 200 µM | selectivity ratio at 24 h [11]: > 12 | selectivity ratio at 24 h [12]: > 12 | Activity (Trypanosoma cruzi [13]): 100% | survival at 100 mg/kg (Trypanosoma cruzi [14]): 100% | Activity (Trypanosoma cruzi [15]): Active

Cc1n[nH]c2c1[C@@H](c1ccc(OCc3ccccc3Cl)cc1)S[C@@H](C)C(=O)N2
EC50 (Trypanosoma cruzi [1]): 3.86 µM | EC50 (Trypanosoma cruzi [7]): > 10 µM | EC50 (Trypanosoma cruzi [8]): 4 µM | Activity (Trypanosoma cruzi [16]): 30% | Activity (Trypanosoma cruzi [17]): 38% | Activity (Trypanosoma cruzi [18]): 43% | Activity (Trypanosoma cruzi [19]): inactive | NOAEL at 48 h [20]: > 50 mg/kg | IC50 [21]: 100 nM | Ratio IC50 [22]: 8 | Activity [23]: 89.9% | Activity [24]: 75.8% | Activity [25]: 49.5% | Activity [26]: 0% | Activity [27]: 5.4% | Activity [28]: 1.2% | Activity [29]: 0% | EC50 (Trypanosoma cruzi [30]): 400 nM | MIC (Trypanosoma cruzi [31]): 17 µM (≈ 7.04 µg/mL) | Imax (Trypanosoma cruzi [32]): 94%
